Test results published in ChEMBL document CHEMBL1132156, “Synthesis and structure-activity relationships of potential anticancer agents: alkylcarbamates of 3-(9-acridinylamino)-5-hydroxymethylaniline” (J Med Chem, 1999).

Key:
Mus musculus [1] = experiment: […] anticancer activity against B6D2F-1 mice bearing P388 leukemia measured by the average weight change(g) after day 11 at an intravenous dose of 15(mg/kg).; format: functional
In short: (§1)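 Male B6D2F1 mice (8 weeks old, 20–25 g) were implanted iv on day 0 with P388/0 ascites cells (0.2 mL; ascites:saline 1.10), which grew in the liver. Drug was given iv via the tail vein, Q2Dx5, on days 1, 3, 5, 7 and 9. Groups had 4–5 mice. Day 1 value is mean body weight; later days are weight change.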

Mus musculus [2] = experiment: […] anticancer activity against B6D2F-1 mice bearing P388 leukemia measured by the average weight change(g) after day 9 at an intravenous dose of 15(mg/kg).; format: functional
In short: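 Male B6D2F1 mice (8 weeks old, 20–25 g) were implanted iv on day 0 with P388/0 ascites cells (0.2 mL; ascites:saline = 1.10). Tumor grew in the liver. Drug was given iv via the tail vein, Q2Dx5, on days 1, 3, 5, 7 and 9. Body weight was recorded on days 1, 7, 9 and 11 and reported as the average change (g).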

Mus musculus [3] = experiment: […] anticancer activity against B6D2F-1 mice bearing Lewis Lung Carcinoma measured by the Average tumor vol after day 10 at an intraperitoneal dose of 3(mg/kg).; format: functional
In short: (§2)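 Male B6D2F1 mice (8 weeks old, 20–25 g) received 4×10^6 Lewis lung carcinoma cells sc on day -2. Dosing was ip, QDx5, starting on day 1. Groups were 4 control mice and 3 mice per dose. Tumor size and average body-weight change were evaluated on days 7, 10 and 14. Tumor volume is expressed as the treated/control ratio.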

Mus musculus [4] = experiment: […] anticancer activity against B6D2F-1 mice bearing Sarcoma 180 measured by the Average tumor vol after day 7 at an intravenous dose of 7(mg/kg).
Mus musculus [5] = experiment: […] anticancer activity against B6D2F-1 mice bearing Sarcoma 180 measured by the average weight change(g) after day 10 at an intraperitoneal dose of 3(mg/kg).; format: functional
In short: (§3)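 Male B6D2F1 mice (8 weeks old, 20–25 g) were inoculated sc with 3×10^6 Sarcoma 180 cells on day 0. Dosing was ip, QDx5, starting on day 1. Groups were 4 control mice and 2 mice per dose. Average body weight change (g) and treated/control tumor volume were evaluated on days 7, 10 and 14.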

Mus musculus [6] = experiment: […] anticancer activity against B6D2F-1 mice bearing P388 leukemia measured by the Average tumor vol after day 14 at an intravenous dose of 3(mg/kg).; format: functional
Mus musculus [7] = experiment: […] anticancer activity against B6D2F-1 mice bearing P388 leukemia measured by the Average tumor vol after day 10 at an intravenous dose of 3(mg/kg).; format: functional
Mus musculus [8] = experiment: […] anticancer activity against B6D2F-1 mice bearing Sarcoma 180 measured by the average weight change(g) after day 14 at an intraperitoneal dose of 7(mg/kg).; format: functional; in short: as §3
Mus musculus [9] = experiment: […] anticancer activity against B6D2F-1 mice bearing Lewis Lung Carcinoma measured by the average weight change(g) after day 7 at an intraperitoneal dose of 3(mg/kg).; format: functional; in short: as §2
Mus musculus [10] = experiment: […] anticancer activity against B6D2F-1 mice bearing Lewis Lung Carcinoma measured by the Average tumor vol after day 14 at an intraperitoneal dose of 3(mg/kg).; format: functional; in short: as §2
Mus musculus [11] = experiment: […] anticancer activity against B6D2F-1 mice bearing P388 leukemia measured by the average weight change(g) after day 7 at an intravenous dose of 10(mg/kg).; format: functional; in short: as §1
Mus musculus [12] = experiment: […] anticancer activity against B6D2F-1 mice bearing P388 leukemia measured by the Average tumor vol after day 11 at an intravenous dose of 7(mg/kg).; format: functional
Mus musculus [13] = experiment: […] anticancer activity against B6D2F-1 mice bearing Lewis Lung Carcinoma measured by the average weight change(g) after day 7 at an intraperitoneal dose of 6(mg/kg).; format: functional; in short: as §2
Mus musculus [14] = experiment: […] anticancer activity against 5 B6D2F-1 mice bearing P388 leukemia measured by the toxicity death at an intravenous dose of 15(mg/kg).; format: organism-based; settings: in vivo
In short: (§4)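 Male B6D2F1 mice, 8 weeks old, 20–25 g. P388/0 ascites cells (0.2 mL, ascites:saline 1.10) were implanted iv on day 0, and the tumor grew in the liver. Drug was given iv by tail vein on days 1, 3, 5, 7 and 9 (Q2Dx5), with 4–5 mice per group. Survival time was scored as 8 a.m. (0.0), 1 p.m. (0.25) or 5 p.m. (0.5) deaths. %ILS was averaged against untreated controls, and toxic deaths were counted.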

Mus musculus [15] = experiment: […] anticancer activity against B6D2F-1 mice bearing P388 leukemia measured by the average weight change(g) after day 11 at an intravenous dose of 10(mg/kg).; format: functional; in short: as §1
Mus musculus [16] = experiment: […] anticancer activity against B6D2F-1 mice bearing P388 leukemia measured by the Average tumor vol after day 10 at an intravenous dose of 5(mg/kg).; format: functional
Mus musculus [17] = experiment: […] anticancer activity against B6D2F-1 mice bearing Sarcoma 180 measured by the average weight change(g) after day 14 at an intraperitoneal dose of 3(mg/kg).
Mus musculus [18] = experiment: […] anticancer activity against B6D2F-1 mice bearing P388 leukemia measured by the average body weight(g) after day 1 at an intravenous dose of 10(mg/kg).
Mus musculus [19] = experiment: […] anticancer activity against B6D2F-1 mice bearing Sarcoma 180 measured by the average weight change(g) after day 14 at an intraperitoneal dose of 5(mg/kg).
Mus musculus [20] = experiment: […] anticancer activity against B6D2F-1 mice bearing Lewis Lung Carcinoma measured by the average weight change(g) after day 14 at an intraperitoneal dose of 3(mg/kg).; format: functional; in short: as §2
Mus musculus [21] = experiment: […] anticancer activity against B6D2F-1 mice bearing P388 leukemia measured by the Average survival time(day+/-SD) at an intravenous dose of 15(mg/kg).; format: functional; in short: as §4
Mus musculus [22] = experiment: […] anticancer activity against B6D2F-1 mice bearing Lewis Lung Carcinoma measured by the Average tumor vol after day 7 at an intraperitoneal dose of 3(mg/kg).; format: functional; in short: as §2
Mus musculus [23] = experiment: […] anticancer activity against B6D2F-1 mice bearing Sarcoma 180 measured by the average weight change(g) after day 7 at an intraperitoneal dose of 7(mg/kg).; format: functional; in short: as §3
Mus musculus [24] = experiment: […] anticancer activity against B6D2F-1 mice bearing Lewis Lung Carcinoma measured by the average weight change(g) after day 10 at an intraperitoneal dose of 6(mg/kg).; format: functional; in short: as §2
Mus musculus [25] = experiment: […] anticancer activity against B6D2F-1 mice bearing Lewis Lung Carcinoma measured by the average weight change(g) after day 10 at an intraperitoneal dose of 3(mg/kg).; format: functional; in short: as §2
Mus musculus [26] = experiment: […] anticancer activity against B6D2F-1 mice bearing Sarcoma 180 measured by the Average tumor vol after day 7 at an intravenous dose of 3(mg/kg).
Mus musculus [27] = experiment: […] anticancer activity against B6D2F-1 mice bearing Lewis Lung Carcinoma measured by the Average tumor vol after day 10 at an intraperitoneal dose of 6(mg/kg).; format: functional; in short: as §2

`CCOC(=O)Nc1cc(CO)cc(Nc2c3ccccc3nc3ccccc23)c1` gave an Average weight change (Mus musculus [1]) of -3.7 g, an Average weight change (Mus musculus [2]) of -2 g and an Average tumor volume (Mus musculus [3]) of 0.63. For the same compound, the Average tumor volume (Mus musculus [4]) was 0.22, the Average weight change (Mus musculus [5]) was -0.7 g and the Average tumor volume (Mus musculus [6]) was 0.74. The Average tumor volume (Mus musculus [7]) was 1.21, the Average weight change (Mus musculus [8]) was -0.4 g and the Average weight change (Mus musculus [9]) was -2.3 g. The Average tumor volume (Mus musculus [10]) was 0.68, the Average weight change (Mus musculus [11]) was -0.2 g and the Average tumor volume (Mus musculus [12]) was <0.01. The Average weight change (Mus musculus [13]) was -3 g, the Toxicity related death (Mus musculus [14]) was 4 and the Average weight change (Mus musculus [15]) was -0.1 g. For the same compound, the Average tumor volume (Mus musculus [16]) was 0.63, the Average weight change (Mus musculus [17]) was -0.8 g and the Body weight (Mus musculus [18]) was 22.9 g. It also gave an Average weight change (Mus musculus [19]) of 1.2 g, an Average weight change (Mus musculus [20]) of -0.8 g and an Average survival (Mus musculus [21]) of 13.2 days. It also gave an Average tumor volume (Mus musculus [22]) of 0.8, an Average weight change (Mus musculus [23]) of -3.4 g and an Average weight change (Mus musculus [24]) of -2.6 g. For the same compound, the Average weight change (Mus musculus [25]) was -1.3 g, the Average tumor volume (Mus musculus [26]) was 1.24 and the Average tumor volume (Mus musculus [27]) was 0.37.
